These results are taken from ChEMBL document CHEMBL1806413, “New C-23 modified of silybin and 2,3-dehydrosilybin: synthesis and preliminary evaluation of antioxidant properties” (Bioorg Med Chem Lett, 2011).

Molecules are shown by their SMILES. Calls of active or inactive are those of the source. No cut-off for these calls is given here.

Data set [1] relates to Rat1. Description: Cytotoxicity against rat immortalized Rat1 cells assessed as reduction of cell viability at 30 uM after 48 hrs by MTT assay. The following applies: rat1, 48 h. The class given is cell-based. In a few lines: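 Exponentially growing rat fibroblasts given compound at 30 μM; viability assessed by MTT test after 48 h.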
In general terms: Tetrazolium dyes change colour on reduction, which living cells bring about.

Data set [2] concerns Rat1. As to the kind of experiment: Antioxidant activity in rat immortalized Rat1 cells assessed as inhibition of hydrogen peroxide-induced reactive oxygen species production by measuring conversion of 2',7'-dichlorofluorescin diacetate into 2',7'-dichlorofluorescein at 30 uM treated 48 hrs before H2O2 challenge measured after 15 mins by fluorescence assay. The class given is functional, cell-based. In a few lines:
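Immortalized rat fibroblasts pre-treated 48 h with compound (30 μM), then exposed to 100 μM H2O2 for 15 min; intracellular ROS read as DCF fluorescence from DCFH-DA oxidation. Basal (no H2O2) levels also measured. Values expressed as % of fluorescence in untreated control cells (set at 100).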

Data set [3] has as its system Rat1. As to the kind of experiment: Cytotoxicity against rat immortalized Rat1 cells after 48 hrs by MTT assay. The class given is cell-based. The following applies: for IC50: Rattus norvegicus, Rat1, 48 h; for Activity: rat, rat1, 48 h.

As to `COc1cc(C2Oc3cc(-c4oc5cc(O)cc(O)c5c(=O)c4O)ccc3OC2CO)ccc1O` (mixture of isomers) [DEHYDROSILYLBIN], in the data set with Rat1 [1], the Activity result is “Non-toxic”. Besides, the inhibition result in the data set on Rat1 [2] was “Active”. Moreover, in the data set with Rat1 [3], the IC50 (in general, the midpoint of a concentration-inhibition curve) turned out to be 155 µM and the Activity entry is recorded as “Dose-dependent effect”.

On to `COc1cc(C2Oc3cc([C@H]4Oc5cc(O)cc(O)c5C(=O)[C@@H]4O)ccc3OC2CO)ccc1O` (mixture of isomers) [SILIBININ], for which the Activity result in the data set with Rat1 [1] is reported as “Non-toxic”; with Rat1 [3], “Dose-dependent effect”. In addition, the inhibition entry in the data set with Rat1 [2] was “Active”. The IC50 in the data set with Rat1 [3] is 162 µM.
